From ChEMBL document CHEMBL1128385, “Three-dimensional quantitative structure-activity relationships of somatostatin analogues. 1. Comparative molecular field analysis of growth hormone release-inhibiting potencies” (J Med Chem, 1995)
Where a SMILES comes first, the peptide text is derived from it. Bridges are numbered along the chain shown (N, C = ends). [ ]: non-standard residue; d: D form. 2Nal = N[C@@H](Cc1ccc2ccccc2c1)C(=O)O

organism: Rattus norvegicus; experiment: In vitro GH release inhibiting potency on anterior pitutaries from adult male rats, relative to somatostatin; assay type: functional
How it was run: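 Rat anterior pituitary cells (adult males, 200-250 g), trypsin/DNase dispersed, plated 2 × 10^5 cells/well, cultured 96 h at 37 °C in serum-supplemented DMEM. After washing, cells were pulsed 3 h at 37 °C with 1 nM GRF(1-29)NH2 ± graded analogue doses in medium 199/1% BSA, quadruplicate wells. Medium GH was measured by double-antibody RIA. Potency relative to somatostatin (=1.0) came from four-point assay (mean of ≥3 experiments) or IC50 comparison.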

SMILES | GHI
C[C@@H](O)[C@@H]1NC(=O)[C@H](CCCCN)NC(=O)[C@@H](Cc2c[nH]c3ccccc23)NC(=O)[C@H](Cc2ccccc2)NC(=O)[C@H](Cc2ccccc2)NC(=O)CCCCCCNC(=O)[C@H](Cc2ccccc2)NC1=O (stereo in doubt) | 1.08
CC(C)[C@H](NC(=O)[C@H](CCCCN)NC(=O)[C@@H](Cc1c[nH]c2ccccc12)NC(=O)[C@H](Cc1ccc(O)cc1)NC(=O)[C@H](C)NC(=O)[C@H](N)Cc1ccccc1)C(=O)N[C@@H](C)C(=O)N[C@@H](Cc1ccc2ccccc2c1)C(N)=O (H-[dF]AY[dW]KVA[2Nal]-NH2) | 15
CC(C)[C@@H]1NC(=O)[C@H](CCCCN)NC(=O)[C@@H](Cc2c[nH]c3ccccc23)NC(=O)[C@H](Cc2ccc(O)cc2)NC(=O)[C@H](NC(=O)[C@H](N)Cc2ccc3ccccc3c2)CSSC[C@@H](C(=O)N[C@@H](Cc2ccc3ccccc3c2)C(=O)O)NC1=O | 1.12
CC[C@@H]1NC(=O)[C@H](CCCCN)NC(=O)C(Cc2c[nH]c3ccccc23)NC(=O)[C@H](Cc2ccc(O)cc2)NC(=O)[C@@H]2Cc3ccccc3CN2C(=O)[C@H](Cc2ccccc2)NC1=O (single isomer, unassigned) | 0.26
CC(C)[C@H](NC(=O)[C@H](CCCCN)NC(=O)[C@@H](Cc1c[nH]c2ccccc12)NC(=O)[C@H](Cc1ccc(O)cc1)NC(=O)[C@H](Cc1ccc(Cl)cc1)NC(=O)[C@H](N)Cc1ccccc1)C(=O)N[C@@H](Cc1ccccc1)C(=O)N[C@H](C)C(N)=O | 4000
CC(C)[C@@H]1NC(=O)[C@H](CCCCN)NC(=O)[C@@H](Cc2c[nH]c3ccccc23)NC(=O)[C@H](Cc2ccc(O)cc2)NC(=O)[C@@H](NC(=O)[C@H](N)Cc2ccccc2)CSSC[C@@H](C(=O)N[C@@H](Cc2ccc3ccccc3c2)C(N)=O)NC1=O (H-[dF]CY[dW]KVC[2Nal]-NH2; disulfide 2-7) | 0.43
CC(C)[C@H](NC(=O)[C@H](CCCCN)NC(=O)[C@@H](Cc1c[nH]c2ccccc12)NC(=O)[C@H](Cc1ccc(O)cc1)NC(=O)[C@H](Cc1ccccc1)NC(=O)[C@H](N)Cc1ccccc1)C(=O)N[C@@H](Cc1ccccc1)C(=O)N[C@H](C(N)=O)[C@@H](C)O (H-[dF]FY[dW]KVFT-NH2) | 111
